As usually defined, the GI50 is the concentration that inhibits growth by half. By IC50 is commonly meant the point on the concentration scale where inhibition reaches its midpoint.

One assay relates to HT-29. The experiment in a line: MTT growth inhibition, HT-29 colon adenocarcinoma cells. It counts as cell-based, human. The following applies: Homo sapiens, HT-29, 72 h, read-out: GI50 HT-29. A digest of the protocol: (§1)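 Cells seeded at 8 × 10^3 per well in 96-well plates and held 18 h at 37 °C, 5% CO2. Medium then replaced with test compound in complete medium at various concentrations for 72 h continuous exposure. Viability read by MTT. GI50 is the concentration giving 50% proliferation inhibition, from dose–response curves; mean ± SE of ≥3 independent experiments. Media: leukemia lines in RPMI-1640; solid-tumour lines in DMEM with penicillin G 115 U mL−1, streptomycin and 10% FBS.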

A further assay deals with ARO. The experiment in a line: MTT growth inhibition, ARO anaplastic thyroid cells. Type of assay: cell-based, human. To be noted: Homo sapiens, Thyroid cell, 72 h, read-out: GI50 ARO. Put shortly: as §1
Another assay deals with Hep G2. The assay can be described thus: MTT growth inhibition, HepG2 hepatoma cells. The following applies: Homo sapiens, HepG2, 72 h, read-out: GI50 Hep G2. Type of assay: cell-based, human. A digest of the protocol:
as §1

For the next assay, the system named is IGROV. The assay can be described thus: MTT growth inhibition, IGROV ovarian cancer cells. It counts as cell-based, human. The following applies: Homo sapiens, IGROV, 72 h, read-out: GI50 IGROV. A digest of the protocol:
as §1

The subject of a further assay is MCF-7. The assay can be described thus: MTT growth inhibition, MCF-7 breast adenocarcinoma cells. It counts as cell-based, human. To be noted: Homo sapiens, MCF7, 72 h, read-out: GI50 MCF-7. A digest of the protocol: as §1
The subject of another assay is HeLa. The assay can be described thus: MTT growth inhibition, HeLa cervix carcinoma cells. Type of assay: cell-based, human. To be noted: Homo sapiens, HeLa, 72 h, read-out: GI50 HeLa. A digest of the protocol:
as §1

A further assay relates to HL-60. The assay can be described thus: MTT growth inhibition, HL-60 promyelocytic leukemia cells. It counts as cell-based, human. The following applies: Homo sapiens, HL-60, 72 h, read-out: GI50 HL-60. A digest of the protocol: as §1
Another assay concerns ML2. The assay can be described thus: MTT growth inhibition, ML-2 myeloid leukemia cells. The following applies: Homo sapiens, ML-2, 72 h, read-out: GI50 ML2. Type of assay: cell-based, human. Put shortly: as §1
Another assay concerns K562. The experiment in a line: MTT growth inhibition, K562 chronic myelogenous leukemia cells. It counts as cell-based, human. To be noted: Homo sapiens, K562, 72 h, read-out: GI50 K562. Put shortly: as §1
Another assay has as its system RS 4;11. The experiment in a line: MTT growth inhibition, RS 4. Type of assay: cell-based, human. To be noted: Homo sapiens, RS4-11, 72 h, read-out: GI50 RS 4;11. Put shortly: as §1
A further assay relates to Jurkat. The experiment in a line: MTT growth inhibition, Jurkat T-leukemia cells. Type of assay: cell-based, human. The following applies: Homo sapiens, Jurkat, 72 h, read-out: GI50 Jurkat. A digest of the protocol:
as §1

For another assay, the system named is Bovine brain tubulin. The assay can be described thus: Inhibition of tubulin polymerization. It counts as biochemical. To be noted: read-out: Tubulin Assembly IC50; tubulin 10 μM; 20 min incubation; ± SD.
Assay [1] concerns Bovine brain tubulin (colchicine site). The assay can be described thus: Inhibition of [3H]colchicine binding to tubulin. The following applies: tubulin 1 μM, [3H]colchicine 5 μM; for Colchicine Binding Inhibition [%], 5 μM: compound 5 μM.
A further assay relates to solid tumor cells. The experiment in a line: MTT growth inhibition, solid tumor cell lines. Type of assay: cell-based. To be noted: Homo sapiens, 72 h, read-out: GI50, solid tumor cells. Put shortly:
as §1

For a further assay, the system named is leukemia cells. The experiment in a line: MTT growth inhibition, leukemia cell lines. Type of assay: cell-based, human. The following applies: Homo sapiens, 72 h, read-out: GI50, leukemia cells. A digest of the protocol:
as §1

The subject of assay [2] is Jurkat cells. The assay can be described thus: Flow cytometric cell-cycle analysis. Type of assay: cell-based, human. To be noted: for effect on cell-cycle progression (G2/M arrest, in words): 24 h treatment. Put shortly: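 Jurkat cells in exponential growth, 5 × 10^5 per sample, exposed to test compound at various concentrations for 24 h. Cells fixed in ice-cold 70% ethanol, treated with lysis buffer containing RNase A and 0.1% Triton X-100, then stained with PI. DNA content measured by flow cytometry and phases assigned from DNA histograms. Mean ± SEM of two independent experiments.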
Background: In flow cytometry, cells or beads pass a laser one at a time.

In assay [3] the test system is Jurkat cells. The experiment in a line: Annexin V-FITC/PI apoptosis assay. It counts as cell-based, human. The following applies: 24 h treatment. Put shortly: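 Jurkat cells exposed to test compound at various concentrations for 24 or 48 h, then harvested. Co-labelled with annexin V–FITC and PI and analysed by flow cytometry (excitation 488 nm; emission 525 and 585 nm). Reported as mean percentage of annexin-V-positive cells ± SEM, three independent experiments.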

The test system of assay [4] is Jurkat cells. The experiment in a line: Mitochondrial membrane potential. It counts as cell-based, human. To be noted: 0.5 and 0.1 μM, 24 and 48 h. Put shortly:
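After treatment, Jurkat cells were pelleted and resuspended in HBSS containing JC-1, then kept 10 min at 37 °C. They were spun again, taken up in HBSS and read by flow cytometry. Polarised mitochondria give red JC-1 aggregates (590 nm); depolarisation gives green monomers (530 nm).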

The subject of assay [5] is Jurkat cells. The experiment in a line: Mitochondrial ROS production. It counts as cell-based, human. The following applies: 24 and 48 h. Put shortly: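 Jurkat cells treated with test compound for 24 or 48 h, pelleted, then loaded in HBSS with hydroethidine (HE) or H2-DCFDA for 30 min at 37 °C. Cells re-pelleted into HBSS and read by flow cytometry: 488 nm excitation, emission 585 nm (HE) and 530 nm (DCF). Fluorescence intensity given as % of untreated control; mean ± SEM, three independent experiments.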

In assay [6] the test system is caspase-3 in Jurkat cells. The experiment in a line: Caspase-3 activation by flow cytometry. The following applies: time- and concentration-dependent. It counts as cell-based, human.
The subject of another assay is Bcl-2 in Jurkat cells. The assay can be described thus: Flow cytometric analysis of Bcl-2 expression. It counts as cell-based, human. To be noted: 24 and 48 h, flow cytometry. Put shortly: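 Jurkat cells incubated with test compound for 24 and 48 h, then pelleted and permeabilised with a Fix&Perm kit. Labelled with FITC-conjugated anti-Bcl-2 monoclonal antibody, washed and analysed by flow cytometry. Mean ± SEM of two independent experiments.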

For the compound `CCOC(=O)CCn1ccc2c3c(=O)cc(-c4ccccc4)[nH]c3ccc21` [Compound 11, Ethyl 3-(9-oxo-7-phenyl-6H-pyrrolo[3,2-f]quinolin-3(9H)-yl)propanoate], the GI50 came out at 480 ± 80 nM in the assay with HT-29; 550 ± 150 nM in the assay on ARO; 520 ± 100 nM in the assay on Hep G2; 620 ± 150 nM in the assay on IGROV; 580 ± 180 nM in the assay with MCF-7; 450 ± 100 nM with HeLa. For the same compound, the GI50 in the assay on HL-60 was 2 ± 0.1 nM; with ML2, 5 ± 2 nM; with K562 it was 190 ± 60 nM; with RS 4;11, 2 ± 0.4 nM; with Jurkat it was 0.5 ± 0.01 nM; in the assay on solid tumor cells, 400 to 1400 nM. Besides, the GI50 with leukemia cells was in the range of 0.5 to 10 nM. In addition, in the assay on Bovine brain tubulin, the IC50 stood at 750 ± 40 nM. Further, in assay [1] (compound 1 μM), the “Colchicine Binding Inhibition [%], 1 μM” value stood at 44 ± 6%. Moreover, in [1], the “Colchicine Binding Inhibition [%], 5 μM” value is given as 75 ± 4%. For the same compound, the G2/M cell population with Jurkat cells [2] (24 h, 0.06 μM, control 9.4 %) is 77%. In the assay on Jurkat cells [2] (24 h, 0.06 μM, control 43 %), this compound yielded a S-phase cells of 20%. The G1 cells in the assay with Jurkat cells [2] (24 h, 0.06 μM, control 47 %) turned out to be 3%. Besides, the “effect on cell-cycle progression (G2/M arrest, in words)” value in the assay on Jurkat cells [2] is listed as “clear G2/M arrest pattern in a concentration-dependent manner”. In the assay with Jurkat cells [3], the “induction of apoptotic (annexin-V-positive) cells, in words” value is reported as “remarkable induction of apoptotic cells”. The “percentage of cells with low ΔΨmt (JC-1), in words” value in the assay on Jurkat cells [4] is recorded as “significant increase in the percentage of cells with low ΔΨmt”. For the same compound, the “ROS production (HE, H2-DCFDA), in words” value in the assay with Jurkat cells [5] is on record as “induced the production of ROS relative to control cells”. Moreover, the “caspase-3 activation, in words” value in assay [6] was “activate caspase-3”. Besides, the “Bcl-2 expression, in words” value with Bcl-2 in Jurkat cells is listed as “decrease Bcl-2 expression”.
As to `COc1cc(Cn2ccc3c4c(=O)cc(-c5ccccc5)[nH]c4ccc32)cc(OC)c1OC` [Compound 12, 7-Phenyl-3-(3,4,5-trimethoxybenzyl)-3H-pyrrolo[3,2-f]quinolin-9(6H)-one], the GI50 in the assay on HT-29 came out at 450 ± 100 nM; in the assay with ARO, 580 ± 150 nM; in the assay with Hep G2 it was 950 ± 150 nM; in the assay on IGROV, 850 ± 200 nM; with MCF-7 it was 1400 ± 500 nM; in the assay with HeLa, 400 ± 50 nM. Also, the GI50 in the assay on HL-60 was 2 ± 0.1 nM; with ML2, 10 ± 2 nM; in the assay with K562, 30 ± 7 nM; with RS 4;11, 1 ± 0.1 nM; in the assay with Jurkat it was 3 ± 0.1 nM; in the assay on solid tumor cells it was 400 to 1400 nM. In the assay with leukemia cells, the GI50 was 0.5 to 10 nM. For the same compound, in the assay on Bovine brain tubulin, the IC50 turned out to be 1400 ± 200 nM. Further, the “Colchicine Binding Inhibition [%], 5 μM” value in assay [1] was determined as 30 ± 4%. Moreover, in assay [1] (compound 50 μM), the “Colchicine Binding Inhibition [%], 50 μM” value is given as 56 ± 2%. Moreover, the “arrest in G2/M phase (cell population)” value in the assay on Jurkat cells [2] (24 h, 0.25 μM, control 9.4 %) was 65%. In addition, the “effect on cell-cycle progression (G2/M arrest, in words)” value in the assay with Jurkat cells [2] is reported as “clear G2/M arrest pattern in a concentration-dependent manner”. In addition, the “induction of apoptotic (annexin-V-positive) cells, in words” value in the assay on Jurkat cells [3] was “remarkable induction of apoptotic cells”. Also, in the assay with Jurkat cells [4], the “percentage of cells with low ΔΨmt (JC-1), in words” value is on record as “significant increase in the percentage of cells with low ΔΨmt”. Besides, in the assay with Jurkat cells [5], the “ROS production (HE, H2-DCFDA), in words” value is “induced the production of ROS relative to control cells”. Also, the “caspase-3 activation, in words” value in assay [6] is “activate caspase-3”. Besides, the “Bcl-2 expression, in words” value with Bcl-2 in Jurkat cells is on record as “decrease Bcl-2 expression”.

The values above are taken from article PMC2921709 (ChemMedChem, 2010).
